High-throughput results: PubChem, several laboratories
NR1D1 modulator – Rev-erb alpha (human) modulation. P20393. Rev-erbα–FITC-DNA binding, fluorescence polarization, 90 min. activity, % at 10 µM. 370,000 compounds, 0.79% hits;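 active = activity above about 14%, limit read from the data; passing the limit was not always enough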
NR2E3 ag-1 – agonists of human nuclear receptor NR2E3; 320,000 compounds, 0.12% hits; inhibition of corepressor binding, % at 4.78 µM; GST-NR2E3/biotin-RetCOR TR-FRET, 1536-well;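 active = percent inhibition above the cutoff of mean plus 3 SD of all tested compounds, set per screening campaign, cut at about 20% in these data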
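System: GST-NR2E3 and biotin-RetCOR proteins; probe or stimulus: 7 nM biotin-RetCOR; doses: compound at 4.8 µM, single dose; schedule: Compound–protein incubation for 5 h at 4 °C; detection: time-resolved FRET; read-out: percent inhibition; controls: biotin wells as high control, 0.6% DMSO wells as low control; format: 1536-well plates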
MC4R antag cAMP – human MC4R antagonism in cAMP assay; P32245; MC4R-expressing cells, MTII-stimulated cAMP, LANCE TR-FRET; inhibition, % at 6.5 µM; 360,000 compounds, 0.48% hits; AID 540295;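 active = inhibition above its plate's cutoff, the mean of tested wells on that plate plus 3 SD, cut at about 29% in these data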
Target sequence (P32245 whole entry, looked up): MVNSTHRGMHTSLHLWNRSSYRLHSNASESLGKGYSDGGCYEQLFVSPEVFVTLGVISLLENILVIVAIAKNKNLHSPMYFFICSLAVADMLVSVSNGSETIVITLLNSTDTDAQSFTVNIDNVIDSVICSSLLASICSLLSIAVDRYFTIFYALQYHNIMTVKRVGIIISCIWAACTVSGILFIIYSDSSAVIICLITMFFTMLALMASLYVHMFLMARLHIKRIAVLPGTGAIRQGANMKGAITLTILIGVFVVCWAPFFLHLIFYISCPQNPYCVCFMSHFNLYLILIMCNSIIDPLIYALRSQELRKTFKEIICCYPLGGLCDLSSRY
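Material: U2OS-MC4R stable cell line | Reagent: Melanotan II challenge after compound preincubation | Doses: One concentration, 6.5 µM nominal | Incubation: 30-min compound preincubation, 1-h Melanotan II challenge, 1-h detection, room temperature | Signal: TR-FRET cAMP assay | Replicates: One well per compound, no replicates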
PG9 binder – PG9 antibody binding by small molecule; TR-FRET gp120-PG9 antibody binding; inhibition, % at 6.7 µM; 360,000 compounds, 0.43% hits; in the data active = inhibition above about 8.5%
MC4R ag barr – agonists of human melanocortin 4 receptor (MC4R) beta-arrestin | P32245 | U2OS MC4R beta-arrestin complementation, luminescence; percent of melanotan II response, DMSO zero | activation, % at 8.9 µM | 360,000 compounds, 0.98% hits | AID 540308;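 active = activation above a per-plate cutoff, the mean activation of sample wells on that plate plus 3 SD, cut at about 8% in these data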
NR2E3 ag-2 – agonists of human NR2E3 nuclear receptor; Q9Y5X4; 360,000 compounds, 0.35% hits; AID 602229; CHO-S Gal4-NCOR/VP16-NR2E3 two-hybrid, luciferase; inhibition of corepressor binding, % at 3.98 µM;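 active = inhibition above the mean of all tested compounds plus 3 SD, cut at about 70% in these data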;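 also: higher means lower luciferase signal from less NR2E3 corepressor binding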
Rev-erbA confirm – confirmation of modulators of human Rev-erb alpha DNA binding | shares compounds with NR1D1 modulator | Rev-erb alpha FITC-DNA binding, fluorescence polarization, 90 min | activation, % at 25 µM | 3,000 compounds, 61% hits;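 active = activation at or above a set limit, or at least 3 SD above the negative control mean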
RORg counter – RORgamma DNA-binding activity, dose-response counter-screen; shares compounds with NR1D1 modulator; purified RORgamma protein-FITC-DNA binding, fluorescence polarization; IC50, µM; 910 compounds, 8% hits;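 active = Compounds whose fitted half-maximal concentration for disrupting protein-DNA binding is below 10 micromolar; the record names Rev-erb in its text, so the target is in doubt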
Of the large screens only hits and unclear results are named; the others gave an inactive call (follow-up assays come after a bar, where shown). The list is not random: actives were taken first. Their share in the collection is about 2.7%.

CCCC1CCc2c(sc(NC(=O)c3cccs3)c2C(N)=O)C1 (centres undefined)	NR1D1 modulator 25.6 | Rev-erbA confirm inactive
COCCNC(=O)c1ccc2c(=O)n(Cc3ccco3)c(SCC(=O)NC3CCCC3)nc2c1	none
N#Cc1ccccc1NC(=O)COC(=O)c1ccc2c(c1)OCCO2	none
CCOC(=O)C1=C(C)N=C2SCCC(=O)N2C1c1ccc(C(=O)OC)cc1 (centres undefined)	none
CCOc1cc2[nH]c(=S)n(CCC(=O)N3CCc4ccccc4C3)c(=O)c2cc1OCC	NR1D1 modulator 58.7 | Rev-erbA confirm 62.0 | RORg counter inactive
CC(=O)CSc1nc(-c2ccccc2)c(-c2ccccc2)o1	none
Cc1ccc2cc3c(N)c(C(=O)N4CC(=O)Nc5ccccc54)sc3nc2c1	none (no result: NR1D1 modulator, MC4R antag cAMP, PG9 binder, MC4R ag barr, NR2E3 ag-2)
CCOC(=O)/C(=C\C=C1/Sc2ccccc2N1CC)C(C)=O	NR1D1 modulator 27.2 | Rev-erbA confirm inactive
CCOc1ccc(-n2c(SCC(=O)N3CCc4ccccc43)nnc2-c2c[nH]c3ccccc23)cc1	NR1D1 modulator 93 | Rev-erbA confirm 24
Cc1cc(C)n(C(=O)c2ccc(NC(=O)CC(C)C)cc2)n1	none
Cc1ccc(/C(O)=C2/C(=O)C(=O)N(CCN3CCOCC3)C2c2cccnc2)cc1 (centres undefined)	none
CCOC(=O)c1c(C)c(C#N)c2c3ccccc3ccn12	NR1D1 modulator 57.5 | Rev-erbA confirm 17.4
CSc1ccc(/C=C(\C#N)C(=O)Nc2cccc(C)c2)cc1	NR1D1 modulator 22.4 | Rev-erbA confirm inactive
Cc1cc(C)c(C)c(S(=O)(=O)N2CCSCC2)c1C	NR1D1 modulator 18.6 | Rev-erbA confirm inactive
Cc1c(Cl)cccc1NC(=S)NCC(C)C	none
CCOC(=O)[C@@H]1[C@H]2COc3ccc(Br)cc3[C@@H]2N2C(=O)N(c3ccc(Br)cc3)C(=O)[C@@]12C	none (no result: NR2E3 ag-1)
Clc1ccccc1Cn1nnc2ccccc21	none
Cc1ccc(-c2cc(C(=O)NN=Cc3c(O)ccc4ccccc34)[nH]n2)cc1C	NR1D1 modulator 22.2 (no result: NR2E3 ag-1, MC4R antag cAMP, PG9 binder, MC4R ag barr, NR2E3 ag-2) | Rev-erbA confirm 15.8
O=C(NN1C(=O)c2ccccc2NC1c1cccnc1)c1ccccc1 (centres undefined)	none
COc1ccc(C/C(N)=N/OC(=O)c2ccc(Cl)cc2)cc1	none
CCOc1ccc(S(=O)(=O)Nc2ccc(C(=O)N3CCC3)cc2)cc1	none
Cc1ccc(C(=O)NC(=S)Nc2ccc(-c3cc4ccccc4oc3=O)cc2)c(C)c1	NR1D1 modulator 68 | Rev-erbA confirm 18
CCOc1ccccc1N1CCN(C(=O)Nc2ccc(Cl)c(Cl)c2)CC1	none (no result: NR1D1 modulator, MC4R antag cAMP, PG9 binder, MC4R ag barr, NR2E3 ag-2)
COc1cccc(-c2ccc(-c3noc(-c4ccccc4F)n3)c(OC)n2)c1	none
Cc1cc(/C=C2\C(=N)N3C(SCc4ccccc4)=NSC3=NC2=O)c(C)n1Cc1ccccc1	NR1D1 modulator 73.5 | Rev-erbA confirm 41.3
CCC(CC)C1=NN2C(=N)/C(=C\c3cc(C)n(-c4cccc(C)c4)c3C)C(=O)N=C2S1	NR1D1 modulator 32.0 | Rev-erbA confirm inactive
CCC1CCc2c(sc(NC(=O)c3cccnc3)c2C(N)=O)C1 (centres undefined)	NR1D1 modulator 26.7 | Rev-erbA confirm inactive
Fc1ccc2nc(Nc3ccccc3)sc2c1	none
CCCCCOc1ccc(C2C(C(=O)c3ccc(C)o3)=C(O)C(=O)N2c2cc(C)on2)cc1 (centres undefined)	none
COc1ccc(OC)c(Nc2ncnc3ccc(Br)cc23)c1	NR1D1 modulator 59 | Rev-erbA confirm 29
CCc1cc2cc(C)cc(C)c2nc1SCC(=O)N1CCCC1	NR1D1 modulator 58.1 | Rev-erbA confirm 41.4 | RORg counter inactive
CCc1nnc2sc(-c3ccc(NC(=O)c4ccc5c(c4)OCCO5)cc3)nn12	NR1D1 modulator 92.1 | Rev-erbA confirm 57.5
